From ChEMBL document CHEMBL4196113, “Discovery of a First-in-Class Gut-Restricted RET Kinase Inhibitor as a Clinical Candidate for the Treatment of IBS” (ACS Med Chem Lett, 2018)
≈ marks a conversion by molar mass, not a printed value. One block for each compound: values may come before it. Calls of active or inactive are those of the source. The rule behind the calls is not given here.

Columns and labels:
Salmonella typhimurium = experiment: Genotoxicity in Salmonella typhimurium TA98 by Ames test; format: toxicity, organism-based; settings: salmonella enterica subsp. enterica serovar typhimurium
[1] = biological target: Vascular endothelial growth factor receptor 2 (Homo sapiens, UniProt P35968); experiment: Inhibition of human KDR using cisbio TK biotin-peptide as substrate preincubated for 30 mins followed by substrate addition measured after 30 mins by HTRF assay
[2] = biological target: Proto-oncogene tyrosine-protein kinase receptor Ret (Rattus norvegicus, UniProt G3V9H8); experiment: Binding affinity to RET in Sprague-Dawley rat colon tissue cell lysate using sepharose beads incubated for 45 mins by LC-MS/MS based chemoproteomics assay
Procedure, shortened: (§1)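 Colon tissue was isolated from rats and analysed by kinobead chemoproteomics. Compound competed with the beads for kinase binding. Apparent affinity is reported as pKdapp and converted to Kd.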

[3] = biological target: T1, Epithelial discoidin domain-containing receptor 1 (Rattus norvegicus, UniProt Q63474); experiment: Binding affinity to DDR1 in Sprague-Dawley rat colon tissue cell lysate using sepharose beads incubated for 45 mins by LC-MS/MS based chemoproteomics assay; procedure, shortened: as §1
T1 sequence (Q63474 whole entry): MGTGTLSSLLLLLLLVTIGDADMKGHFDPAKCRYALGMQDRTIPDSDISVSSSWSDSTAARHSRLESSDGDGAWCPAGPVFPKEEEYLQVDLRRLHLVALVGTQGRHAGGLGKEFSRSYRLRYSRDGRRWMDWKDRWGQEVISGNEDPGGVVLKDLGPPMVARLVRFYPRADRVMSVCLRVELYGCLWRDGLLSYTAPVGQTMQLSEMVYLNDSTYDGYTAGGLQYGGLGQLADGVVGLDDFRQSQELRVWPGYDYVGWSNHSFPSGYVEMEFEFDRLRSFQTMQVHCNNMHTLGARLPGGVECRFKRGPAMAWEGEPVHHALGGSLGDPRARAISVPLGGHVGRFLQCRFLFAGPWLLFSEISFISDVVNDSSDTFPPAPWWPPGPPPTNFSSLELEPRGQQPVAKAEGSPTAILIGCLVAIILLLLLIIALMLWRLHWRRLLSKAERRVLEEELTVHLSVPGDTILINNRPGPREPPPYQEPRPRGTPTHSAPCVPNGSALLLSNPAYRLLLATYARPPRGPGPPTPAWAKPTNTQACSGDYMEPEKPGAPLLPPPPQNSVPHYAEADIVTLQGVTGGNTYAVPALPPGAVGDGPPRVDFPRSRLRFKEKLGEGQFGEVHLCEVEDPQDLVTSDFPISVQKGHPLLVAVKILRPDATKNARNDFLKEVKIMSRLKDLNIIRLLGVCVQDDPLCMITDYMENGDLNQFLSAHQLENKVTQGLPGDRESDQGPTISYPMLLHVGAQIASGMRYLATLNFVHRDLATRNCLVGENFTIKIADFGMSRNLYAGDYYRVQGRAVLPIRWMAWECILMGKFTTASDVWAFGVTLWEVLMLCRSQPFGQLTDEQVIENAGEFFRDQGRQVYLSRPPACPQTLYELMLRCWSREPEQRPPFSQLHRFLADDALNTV

[4] = Binding affinity to DDR2 in Sprague-Dawley rat colon tissue cell lysate using sepharose beads incubated for 45 mins by LC-MS/MS based chemoproteomics assay; procedure, shortened: as §1
[5] = Solubility of the compound by CLND method; format: physicochemical
Procedure, shortened: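 Kinetic solubility was measured by chemiluminescent nitrogen detection.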

[6] = Solubility of the compound in FaSSIF after 4 hrs; format: physicochemical
Procedure, shortened: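 Solubility was measured in fasted state simulated intestinal fluid after 4 h.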

[7] = AUC in Sprague-Dawley rat at 0.06 mg/kg, iv administered via bolus; format: ADME, organism-based; settings: in vivo
Procedure, shortened: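 Male Sprague–Dawley rats received a single IV bolus. Compound was formulated as a clear solution at 0.04 mg/mL in DMSO/6% HP-beta-CD (5:95), pH 7. AUC was derived from the plasma concentration–time curve.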

[8] = Cmax in colon contents of Sprague-Dawley rat at 10 mg/kg, po bid administered 7 doses over 3.5 days; format: ADME, organism-based, Colon content; parameters: dose 10 mg/kg, route oral
Procedure, shortened: (§2)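 Satellite rats from the colonic hypersensitivity dosing regimen received 10 mg/kg orally twice daily, seven doses over 3.5 days. Concentrations were measured in colon contents, duodenum, jejunum, ileum, colon tissue homogenate and plasma. Cmax (ng/mL) and Tmax (h) were taken from the full time–concentration profiles.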

[9] = Cmax in duodenum of Sprague-Dawley rat at 10 mg/kg, po bid administered 7 doses over 3.5 days; format: ADME, organism-based; parameters: dose 10 mg/kg, route oral; procedure, shortened: as §2
[10] = Cmax in jejunum of Sprague-Dawley rat at 10 mg/kg, po bid administered 7 doses over 3.5 days; format: ADME, organism-based; parameters: dose 10 mg/kg, route oral; procedure, shortened: as §2
[11] = Cmax in ileum of Sprague-Dawley rat at 10 mg/kg, po bid administered 7 doses over 3.5 days; format: ADME, organism-based; parameters: dose 10 mg/kg, route oral; procedure, shortened: as §2
[12] = Cmax in colon of Sprague-Dawley rat at 10 mg/kg, po bid administered 7 doses over 3.5 days; format: ADME, organism-based; parameters: dose 10 mg/kg, route oral; procedure, shortened: as §2
[13] = Cmax in plasma of Sprague-Dawley rat at 10 mg/kg, po bid administered 7 doses over 3.5 days; format: ADME, organism-based; parameters: dose 10 mg/kg, route oral; procedure, shortened: as §2
[14] = Tmax in colon contents of Sprague-Dawley rat at 10 mg/kg, po bid administered 7 doses over 3.5 days; format: ADME, organism-based, Colon content; procedure, shortened: as §2
[15] = Tmax in duodenum of Sprague-Dawley rat at 10 mg/kg, po bid administered 7 doses over 3.5 days; format: ADME, organism-based; procedure, shortened: as §2
[16] = Tmax in jejunum of Sprague-Dawley rat at 10 mg/kg, po bid administered 7 doses over 3.5 days; format: ADME, organism-based; procedure, shortened: as §2
[17] = Tmax in ileum of Sprague-Dawley rat at 10 mg/kg, po bid administered 7 doses over 3.5 days; format: ADME, organism-based; procedure, shortened: as §2
[18] = Tmax in colon of Sprague-Dawley rat at 10 mg/kg, po bid administered 7 doses over 3.5 days; format: ADME, organism-based; procedure, shortened: as §2
[19] = Tmax in plasma of Sprague-Dawley rat at 10 mg/kg, po bid administered 7 doses over 3.5 days; format: ADME, organism-based; procedure, shortened: as §2
Rattus norvegicus = experiment: Reduction in acetic acid-induced acute visceral afferent neuron sensitization in Sprague-Dawley rat acute colonic hypersensitivity model assessed as decrease in visceromotor response to colorectal distension by measuring number of abdominal contractions at 10 mg/kg, po bid administered for 3.5 days followed by acetic acid induction for 60 mins administered 5 mins post last compound dose and measured for 10 mins; format: functional, organism-based
Procedure, shortened: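 Acetic acid enema at low concentration gave a transient, noninflammatory sensitization of colonic afferents. Colorectal distension then evoked a visceromotor response, scored visually as abdominal contractions. Rats (n = 7 per group) were dosed orally at 10 mg/kg twice daily for 3.5 days and compared with acetic acid/vehicle controls. Analysis used repeated-measure two-way ANOVA with Bonferroni post-test.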

Chain of Vascular endothelial growth factor receptor 2 (P35968 whole entry): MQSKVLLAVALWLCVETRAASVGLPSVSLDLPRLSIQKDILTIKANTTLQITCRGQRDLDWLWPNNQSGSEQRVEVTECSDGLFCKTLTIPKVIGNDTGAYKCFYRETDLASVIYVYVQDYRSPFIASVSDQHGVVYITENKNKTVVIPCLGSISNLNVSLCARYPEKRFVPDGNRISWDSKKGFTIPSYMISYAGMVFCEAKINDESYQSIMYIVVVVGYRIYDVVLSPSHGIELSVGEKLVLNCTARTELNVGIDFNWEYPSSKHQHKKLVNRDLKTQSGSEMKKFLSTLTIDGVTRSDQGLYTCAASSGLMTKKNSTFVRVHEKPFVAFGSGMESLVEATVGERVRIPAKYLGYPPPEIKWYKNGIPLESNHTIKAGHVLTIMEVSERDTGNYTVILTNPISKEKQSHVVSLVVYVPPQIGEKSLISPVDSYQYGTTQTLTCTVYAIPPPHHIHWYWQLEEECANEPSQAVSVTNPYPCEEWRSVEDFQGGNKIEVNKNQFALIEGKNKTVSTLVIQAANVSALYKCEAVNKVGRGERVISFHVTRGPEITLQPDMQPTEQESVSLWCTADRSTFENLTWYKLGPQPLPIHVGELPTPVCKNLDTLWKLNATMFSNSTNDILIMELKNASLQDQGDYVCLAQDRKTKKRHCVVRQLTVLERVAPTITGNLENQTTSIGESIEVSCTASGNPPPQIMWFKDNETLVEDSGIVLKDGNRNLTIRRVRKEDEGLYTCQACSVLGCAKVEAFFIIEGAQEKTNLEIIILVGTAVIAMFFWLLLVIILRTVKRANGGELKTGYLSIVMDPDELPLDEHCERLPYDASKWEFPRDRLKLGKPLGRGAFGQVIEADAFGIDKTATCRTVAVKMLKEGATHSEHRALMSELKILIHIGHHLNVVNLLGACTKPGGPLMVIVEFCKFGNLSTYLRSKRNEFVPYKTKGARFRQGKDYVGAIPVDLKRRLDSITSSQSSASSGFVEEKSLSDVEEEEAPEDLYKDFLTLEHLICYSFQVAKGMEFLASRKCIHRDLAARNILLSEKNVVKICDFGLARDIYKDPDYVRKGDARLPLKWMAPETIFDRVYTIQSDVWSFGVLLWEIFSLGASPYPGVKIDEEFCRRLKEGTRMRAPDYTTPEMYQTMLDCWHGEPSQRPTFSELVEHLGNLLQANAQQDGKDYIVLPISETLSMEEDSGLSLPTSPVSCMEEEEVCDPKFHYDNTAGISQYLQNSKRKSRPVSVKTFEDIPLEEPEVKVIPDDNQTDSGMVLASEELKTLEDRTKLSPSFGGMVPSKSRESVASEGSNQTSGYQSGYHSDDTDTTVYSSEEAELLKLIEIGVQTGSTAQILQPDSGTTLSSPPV
Chain of Proto-oncogene tyrosine-protein kinase receptor Ret (G3V9H8 whole entry): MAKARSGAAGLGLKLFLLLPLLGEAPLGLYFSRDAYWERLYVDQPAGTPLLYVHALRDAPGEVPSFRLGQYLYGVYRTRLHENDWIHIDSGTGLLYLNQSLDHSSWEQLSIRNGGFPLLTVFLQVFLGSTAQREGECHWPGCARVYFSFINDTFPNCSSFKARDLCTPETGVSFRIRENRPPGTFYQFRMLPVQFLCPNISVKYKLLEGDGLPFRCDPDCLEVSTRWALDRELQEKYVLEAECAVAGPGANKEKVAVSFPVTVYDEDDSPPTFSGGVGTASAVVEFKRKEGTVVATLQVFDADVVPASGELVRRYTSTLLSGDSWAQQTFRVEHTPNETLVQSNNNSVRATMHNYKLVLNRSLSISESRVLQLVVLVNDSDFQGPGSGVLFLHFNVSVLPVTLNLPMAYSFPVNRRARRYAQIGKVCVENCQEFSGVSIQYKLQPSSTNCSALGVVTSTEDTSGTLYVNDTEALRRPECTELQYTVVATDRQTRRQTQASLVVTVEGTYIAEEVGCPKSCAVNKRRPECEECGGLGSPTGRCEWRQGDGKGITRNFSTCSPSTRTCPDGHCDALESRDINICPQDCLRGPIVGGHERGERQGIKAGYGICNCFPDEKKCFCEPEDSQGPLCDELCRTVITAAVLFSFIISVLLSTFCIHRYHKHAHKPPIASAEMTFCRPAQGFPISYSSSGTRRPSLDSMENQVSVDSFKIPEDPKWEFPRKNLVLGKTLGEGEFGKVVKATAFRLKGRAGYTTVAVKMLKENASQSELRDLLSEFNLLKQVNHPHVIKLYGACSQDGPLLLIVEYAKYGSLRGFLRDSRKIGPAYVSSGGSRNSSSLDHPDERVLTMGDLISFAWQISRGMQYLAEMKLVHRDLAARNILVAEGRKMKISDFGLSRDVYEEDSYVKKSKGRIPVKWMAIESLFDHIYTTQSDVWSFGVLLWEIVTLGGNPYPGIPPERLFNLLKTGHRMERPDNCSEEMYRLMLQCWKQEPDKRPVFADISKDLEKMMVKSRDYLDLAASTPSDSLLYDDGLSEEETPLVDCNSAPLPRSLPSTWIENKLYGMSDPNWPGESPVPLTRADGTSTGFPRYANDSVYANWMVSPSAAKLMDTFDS

Compound: COc1cc(-c2ccc(N)c(F)c2)c[nH]c1=O
Activity (Salmonella typhimurium): Toxic

Compound: CC(C)(c1cc(N)no1)C(F)(F)F
Activity (Salmonella typhimurium): Non-Toxic

Compound: CCN1CCN(Cc2ccc(N)cc2C(F)(F)F)CC1
Activity (Salmonella typhimurium): Toxic

Compound: CCOc1cc(-c2ccc(N)cc2)c[nH]c1=O
Activity (Salmonella typhimurium): Toxic

IC50 [1]: > 1000 nM
Compound: CCN1CCN(Cc2ccc(NC(=O)Nc3ccc(-c4ccnc(NC)c4)cc3)cc2C(F)(F)F)CC1

Compound: CCOc1cc(-c2ccc(N)c(F)c2)c[nH]c1=O
Activity (Salmonella typhimurium): Toxic

Kd [2]: 20 nM | Kd [3]: 40 nM | solubility kinetic [5]: 21 µM (≈ 9.82 µg/mL) | solubility at 4 h [6]: 0.4 µg/mL (≈ 0.856 µM) | AUC [7]: 102 ng·h/mL | Cmax [8]: 288000 ng/mL | Cmax [9]: 15700 ng/mL | Cmax [10]: 12800 ng/mL | Cmax [11]: 5520 ng/mL | Cmax [12]: 3360 ng/mL | Cmax [13]: 40 ng/mL | Tmax [14]: 7 h | Tmax [15]: 0 h | Tmax [16]: 1 h | Tmax [17]: 2 h | Tmax [18]: 7 h | Tmax [19]: 4 h
Compound: CCOc1cc(=O)[nH]cc1-c1ccc(CC(=O)Nc2cc(C(C)(C)C(F)(F)F)on2)c(F)c1 [GSK-3179106]
Activity (Salmonella typhimurium): Non-Toxic | Kd [4]: 90 nM | Activity (Rattus norvegicus): Active
